Experimental data pooled from the literature.
Lines come from different studies, so protocols differ.
AHR: Aryl hydrocarbon receptor (AHR, Homo sapiens, UniProt P35869)
SLC10A2: Ileal sodium/bile acid cotransporter (SLC10A2, Homo sapiens, UniProt Q12908)

| SMILES | target | observed | mode | technique | pH | measurement | result |
| --- | --- | --- | --- | --- | --- | --- | --- |
| COC(=O)c1ccc(C(=O)c2c[nH]c3ccccc23)cc1 | AHR | reporter gene | agonist | luciferase |  | EC50 | > 10 µM |
| CC[C@H](C)C(=O)O[C@H]1C[C@H](O)C=C2C=C[C@H](C)[C@H](CC[C@@H](O)C[C@@H](O)CC(=O)O)[C@H]21 | SLC10A2 | transporter uptake | inhibitor |  |  | Ki | 1360 µM |
| Cc1cnc(-c2ccc(-c3ccc(NC(=O)Nc4c(F)cc(F)cc4F)cc3F)c3c2C(=O)NC3)[nH]1 | Epithelial discoidin domain-containing receptor 1 (DDR1, Homo sapiens, UniProt Q08345) | binding |  | competition with immobilised ligand |  | Kd | 0.0021 µM |
| O=C(N[C@H]1COC(=O)[C@@H](NC(=O)c2cccc(O)c2O)COC(=O)[C@@H](NC(=O)c2cccc(O)c2O)COC1=O)c1cccc(O)c1O | Neutrophil gelatinase-associated lipocalin (LCN2, Homo sapiens, UniProt P80188, C107S) | binding |  | fluorescence | pH 5.5 | Kd | 0.0055 µM |
| CCOC(=O)c1cccc(C(=O)c2c[nH]c3ccccc23)n1 | AHR | reporter gene | agonist | luciferase |  | EC50 | 1.11 µM |
| CCOC(=O)C1=C(C)NC(C)=C(C(=O)OCC)C1c1c(F)c(F)c(F)c(F)c1F | SLC10A2 | transporter uptake | inhibitor |  |  | Ki | 23.1 µM |
| C#Cc1cccc(Nc2ncnc3cc(OC)c(OCCCCCCC(=O)NO)cc23)c1 | Polyamine deacetylase HDAC10 (HDAC10, Homo sapiens, UniProt Q969S8) | cell-free assay |  |  |  | Kd | 7.38 µM |
| CSCC[C@H](NC(=O)[C@@H](NC(=O)[C@@H](N)Cc1ccc(O)cc1)C(C)C)C(=O)NCC(=O)N[C@@H](Cc1c[nH]cn1)C(=O)N[C@@H](Cc1ccccc1)C(=O)O | Melanocortin receptor 5 (MC5R, Homo sapiens, UniProt P33032) | reporter gene | agonist |  |  | EC50 | > 100 µM |
| CCN(CC)CCCC(C)Nc1ccnc2cc(Cl)ccc12 (stereo not drawn) | SLC10A2 | transporter uptake | inhibitor |  |  | Ki | 6320 µM |
| Cc1[nH]c2ccccc2c1C(=O)c1ccccc1 | AHR | reporter gene | agonist | luciferase |  | EC50 | > 10 µM |
| C=CCSCC1Nc2cc(Cl)c(S(N)(=O)=O)cc2S(=O)(=O)N1 (stereo not drawn) | SLC10A2 | transporter uptake | inhibitor |  |  | Ki | 391 µM |
| O=C(c1cccc(Cl)n1)c1c[nH]c2ccccc12 | AHR | reporter gene | agonist | luciferase |  | EC50 | 0.178 µM |
| CCc1c(C)sc(NC(=O)C(Sc2ccccc2)c2ccccc2)c1C(=O)OC (stereo not drawn) | Cannabinoid receptor 2 (CNR2, Homo sapiens, UniProt P34972) | cAMP | agonist | TR-FRET |  | EC50 | 0.0251 µM |
| COC(=O)c1cccc(C(=O)c2c[nH]c3c4c(ccc23)CCC4)n1 | AHR | reporter gene | agonist | luciferase |  | EC50 | 0.031 µM |
| COC(=O)C1=C(C)NC(C)=C(C(=O)OCC(C)C)C1c1ccccc1[N+](=O)[O-] (stereo not drawn) | SLC10A2 | transporter uptake | inhibitor |  |  | Ki | 4.77 µM |
